Measurements: ChEMBL document CHEMBL1629633, “Prevalence of sulfonamide resistance genes in bacterial isolates from manured agricultural soils and pig slurry in the United Kingdom” (2009)
In brackets after ≈: the same amount, converted by molar mass.

Tests used:
Assay type in all cases: functional
[1] = system: Acinetobacter baumannii; experiment: Antimicrobial activity against Acinetobacter baumannii isolate C442 harboring sul1 to sul3 genes by agar dilution method
In short: (§1)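 Agar dilution on Iso-Sensitest agar for MICs and resistance breakpoints. Each isolate's inoculum (100 μl) was adjusted to OD600 0.4. Isolates came from soil cores of a field given pig slurry, or from the pig slurry itself. They were picked from nonselective or antibiotic plates incubated aerobically at 28°C, purified by restreaking, checked for sul genes by PCR and identified by 16S rRNA sequencing.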

[2] = system: Pseudomonas putida; experiment: Antimicrobial activity against Pseudomonas putida isolate C231 harboring sul1 to sul3 genes by agar dilution method; in short: as §1
[3] = Antimicrobial activity against Psychrobacter ikaite isolate C713 harboring sul1 to sul3 genes by agar dilution method
In short: (§2)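 Isolates were recovered from manured clay soil or pig slurry on Iso-Sensitest agar at 28°C. sul genes were detected by PCR, and identity was assigned by ~800 bp 16S rRNA sequencing. MICs and resistance breakpoints were found by agar dilution on Iso-Sensitest agar, with each inoculum (100 μl) adjusted to OD600 0.4.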

[4] = system: Enterococcus hirae; experiment: Antimicrobial activity against Enterococcus hirae isolate PGS48 harboring sul1 to sul3 genes by agar dilution method; in short: as §1
[5] = system: Acinetobacter lwoffii; experiment: Antimicrobial activity against Acinetobacter lwoffii isolate C37 harboring sul1 to sul3 genes by agar dilution method; in short: as §1
[6] = system: Acinetobacter calcoaceticus; experiment: Antimicrobial activity against Acinetobacter calcoaceticus isolate C35 harboring sul1 to sul3 genes by agar dilution method; in short: as §1
[7] = Antimicrobial activity against Psychrobacter ikaite isolate C20 harboring sul1 to sul3 genes by agar dilution method; in short: as §2
[8] = system: Lysinibacillus sphaericus; experiment: Antimicrobial activity against Bacillus sphaericus isolate C237 harboring sul1 to sul3 genes by agar dilution method; in short: as §1
[9] = system: Providencia stuartii; experiment: Antimicrobial activity against Providencia stuartii isolate C167 harboring sul1 to sul3 genes by agar dilution method; in short: as §1
[10] = Antimicrobial activity against Psychrobacter sp. DY9-2 isolate C711 harboring sul1 to sul3 genes by agar dilution method; in short: as §2
[11] = system: Pseudomonas lini; experiment: Antimicrobial activity against Pseudomonas lini isolate C701 harboring sul1 to sul3 genes by agar dilution method; in short: as §1
[12] = system: Acinetobacter lwoffii; experiment: Antimicrobial activity against Acinetobacter lwoffii isolate C141 harboring sul1 to sul3 genes by agar dilution method; in short: as §1
[13] = system: Shigella flexneri; experiment: Antimicrobial activity against Shigella flexneri isolate C506 harboring sul1 to sul3 genes by agar dilution method; in short: as §2
[14] = system: Acinetobacter rhizosphaerae; experiment: Antimicrobial activity against Acinetobacter rhizosphaerae isolate C44 harboring sul1 to sul3 genes by agar dilution method; in short: as §1
[15] = system: Acinetobacter calcoaceticus; experiment: Antimicrobial activity against Acinetobacter calcoaceticus isolate C36 harboring sul1 to sul3 genes by agar dilution method; in short: as §1
[16] = system: Bacillus psychrodurans; experiment: Antimicrobial activity against Bacillus psychrodurans isolate C328 harboring sul1 to sul3 genes by agar dilution method; settings: Psychrobacillus psychrodurans; in short: as §1
[17] = Antimicrobial activity against Acinetobacter sp. An9 isolate PGS49 harboring sul1 to sul3 genes by agar dilution method; in short: as §1
[18] = system: Arthrobacter arilaitensis; experiment: Antimicrobial activity against Arthrobacter arilaitensis isolate C361 harboring sul1 to sul3 genes by agar dilution method; settings: Glutamicibacter arilaitensis; in short: as §1
[19] = system: Pseudomonas borealis; experiment: Antimicrobial activity against Pseudomonas borealis isolate C5 harboring sul1 to sul3 genes by agar dilution method; in short: as §1
[20] = Antimicrobial activity against Psychrobacter ikaite isolate C410 harboring sul1 to sul3 genes by agar dilution method; in short: as §2
[21] = system: Aerococcus viridans; experiment: Antimicrobial activity against Aerococcus viridans isolate PGS22 harboring sul1 to sul3 genes by agar dilution method; in short: as §1
[22] = system: Acinetobacter lwoffii; experiment: Antimicrobial activity against Acinetobacter lwoffii isolate C2 harboring sul1 to sul3 genes by agar dilution method; in short: as §1
[23] = system: Pseudomonas fluorescens; experiment: Antimicrobial activity against Pseudomonas fluorescens isolate C131 harboring sul1 to sul3 genes by agar dilution method; in short: as §1
[24] = system: Acinetobacter lwoffii; experiment: Antimicrobial activity against Acinetobacter lwoffii isolate C15 harboring sul1 to sul3 genes by agar dilution method; in short: as §1
[25] = system: Aerococcus viridans; experiment: Antimicrobial activity against Aerococcus viridans isolate PGS21 harboring sul1 to sul3 genes by agar dilution method; in short: as §1
[26] = system: Psychrobacter frigidicola; experiment: Antimicrobial activity against Psychrobacter frigidicola isolate C712 harboring sul1 to sul3 genes by agar dilution method; in short: as §1
[27] = system: Acinetobacter lwoffii; experiment: Antimicrobial activity against Acinetobacter lwoffii isolate PGS47 harboring sul1 to sul3 genes by agar dilution method; in short: as §1
[28] = system: Stenotrophomonas maltophilia; experiment: Antimicrobial activity against Stenotrophomonas maltophilia isolate C422 harboring sul1 to sul3 genes by agar dilution method; in short: as §2
[29] = system: Enterococcus sulfureus; experiment: Antimicrobial activity against Enterococcus sulfureus isolate PGS61 harboring sul1 to sul3 genes by agar dilution method; in short: as §1
[30] = Antimicrobial activity against Acinetobacter sp. N2 isolate C439 harboring sul1 to sul3 genes by agar dilution method; in short: as §1
[31] = system: Acinetobacter lwoffii; experiment: Antimicrobial activity against Acinetobacter lwoffii isolate C3 harboring sul1 to sul3 genes by agar dilution method; in short: as §1

## Nc1ccc(S(=O)(=O)Nc2ccc(Cl)nn2)cc1 [SULFACHLORPYRIDAZINE]
[1]
  MIC: 8 µg/mL (≈ 28.1 µM)
[2]
  MIC: 8 µg/mL (≈ 28.1 µM)
[3]
  MIC: 8 µg/mL (≈ 28.1 µM)
[4]
  MIC: 4 µg/mL (≈ 14 µM)
[5]
  MIC: 8 µg/mL (≈ 28.1 µM)
[6]
  MIC: 8 µg/mL (≈ 28.1 µM)
[7]
  MIC: 5 µg/mL (≈ 17.6 µM)
[8]
  MIC: 1 µg/mL (≈ 3.51 µM)
[9]
  MIC: 6 µg/mL (≈ 21.1 µM)
[10]
  MIC: 8 µg/mL (≈ 28.1 µM)
[11]
  MIC: 1 µg/mL (≈ 3.51 µM)
[12]
  MIC: 6 µg/mL (≈ 21.1 µM)
[13]
  MIC: 8 µg/mL (≈ 28.1 µM)
[14]
  MIC: 5 µg/mL (≈ 17.6 µM)
[15]
  MIC: 8 µg/mL (≈ 28.1 µM)
[16]
  MIC: 8 µg/mL (≈ 28.1 µM)
[17]
  MIC: 16 µg/mL (≈ 56.2 µM)
[18]
  MIC: 5 µg/mL (≈ 17.6 µM)
[19]
  MIC: 32 µg/mL (≈ 112 µM)
[20]
  MIC: 16 µg/mL (≈ 56.2 µM)
[21]
  MIC: 8 µg/mL (≈ 28.1 µM)
[22]
  MIC: 5 µg/mL (≈ 17.6 µM)
[23]
  MIC: 32 µg/mL (≈ 112 µM)
[24]
  MIC: 5 µg/mL (≈ 17.6 µM)
[25]
  MIC: 32 µg/mL (≈ 112 µM)
[26]
  MIC: 8 µg/mL (≈ 28.1 µM)
[27]
  MIC: 16 µg/mL (≈ 56.2 µM)
[28]
  MIC: 1 µg/mL (≈ 3.51 µM)
[29]
  MIC: 4 µg/mL (≈ 14 µM)
[30]
  MIC: 16 µg/mL (≈ 56.2 µM)
[31]
  MIC: 1 µg/mL (≈ 3.51 µM)
